# L major viab: Leishmania major promastigote growth inhibition. AID 1063. inhibition, % at 10 µM. Leishmania major promastigotes, resazurin fluorescence viability. 9% of 200,000 active; in the data active = inhibition above about 50%;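 also: promastigotes grown with compound for 44 hours at 28 °C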
# Mdm2 ligase inh: inhibitors of human Mdm2 E3 ubiquitin ligase. signal enhancement, % at 5 µM. cell-based MDM2 ubiquitination luciferase reporter, 2 h; 0 = plate control, 100 = twice control, blank-subtracted. 0.11% of 210,000 active. Q00987;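 active = signal enhancement of 30% or more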;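 also: luminescence tracks abundance of the self-degrading MDM2-luciferase fusion protein; higher signal means inhibition of MDM2 E3 ligase activity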
#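 System: stable MDM2–luciferase fusion reporter cells / Input: 2000 cells seeded into each well / Schedule: 4 h settle plus 2 h compound, 37 °C / Compound: single-point 5 µM / Buffer or medium: cells held in DMEM / Benchmarks: control and blank well means / Evaluation: percent signal gain over controls, blank-subtracted / Measured by: luciferase luminescence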
# S1P3 antag: blocks the human S1P3 receptor; Q99500; CHO S1P3 NFAT-BLA reporter, FRET fluorescence, antagonist mode; inhibition, % at 4.98 µM; 0.27% of 170,000 active; AID 485;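 active = inhibition above the plate cutoff, the mean inhibition of test wells on that plate plus 3 SD, cut at about 28% in these data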;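 also: cells challenged with S1P at its EC80 of 0.8 µM; blue over green emission ratio from cleaved BLA substrate after 4 h stimulation; 0% = S1P-stimulated wells and 100% = unstimulated DMSO-only wells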
# Target sequence (Q99500 whole entry, looked up): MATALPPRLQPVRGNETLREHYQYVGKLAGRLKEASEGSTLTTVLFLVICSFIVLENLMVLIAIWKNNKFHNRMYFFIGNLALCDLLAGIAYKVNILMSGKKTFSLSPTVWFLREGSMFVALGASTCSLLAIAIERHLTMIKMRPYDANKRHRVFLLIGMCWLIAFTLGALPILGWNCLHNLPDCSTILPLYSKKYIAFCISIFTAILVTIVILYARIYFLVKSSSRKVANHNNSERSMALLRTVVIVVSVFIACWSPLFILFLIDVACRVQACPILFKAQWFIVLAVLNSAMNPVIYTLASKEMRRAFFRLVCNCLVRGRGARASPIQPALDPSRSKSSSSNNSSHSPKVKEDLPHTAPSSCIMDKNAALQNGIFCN
# S1P4 antagonist: human S1P4 receptor antagonism; S1P4-expressing cells, antagonist mode, reporter read-out; inhibition, % at 4.98 µM; 0.26% of 220,000 active; AID 1510; in the data active = inhibition above about 29%;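 also: 0% = wells stimulated with agonist and 100% = vehicle wells without agonist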
# S1P4 ag: activates the human S1P4 receptor | S1P4-expressing cell line, agonist reporter assay | AID 1509 | 0.35% of 220,000 active | activation, % at 4.98 µM; in the data active = activation above about 11%;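 also: 0% = DMSO vehicle and 100% = reference agonist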
# * = called active by the depositor; / = no result shown. Shown is part of a subset that was picked to be rich in hits.
SMILES,L major viab,Mdm2 ligase inh,S1P3 antag,S1P4 antagonist,S1P4 ag
CN(CCc1ccccn1)C(=O)CCC1CCCN(C(=O)c2c3c(nn2C)CCCC3)C1 (stereo not given),-3,-8,13,8,-1
COc1cc(OC)cc(C(=O)Nc2cccc(N3CCCC3)c2)c1,72*,-4,30,9,3
Cc1ccc(-c2c(C(=O)NCc3ccc(F)cc3)oc(=O)c3ccccc23)cc1,74*,-8,-2,-17,-1
CCN(CC(=O)Nc1cc(Cl)ccc1C)c1ncnc2sc(C)c(C)c12,11,-6,-3,-18,-1
CCOc1cc(CNCCCN2CCOCC2)cc(Br)c1OCC(=O)Nc1cccc(C(F)(F)F)c1,101*,-8,/,-7,1
CC(C)(C)[C@H]1C=C(C(=O)NC2CC2)O[C@@H](OCc2ccc(CO)cc2)C1,23,/,-3,-12,-3
O=C(NC(NC(=O)c1ccccc1)c1ccccc1)c1ccccc1,1,-21,/,-3,0
Cc1ccc(C(=O)C[n+]2ccc(-c3nnc4n3CCC4)cc2)cc1,-2,-12,2,-10,0
COc1ccc2nc(NC(=O)C(NS(=O)(=O)c3cccs3)C(C)C)sc2c1 (stereo not given),89*,0,-42,-22,1
COC(=O)CS(=O)(=O)c1cccc2cccnc12,-4,11,-11,-12,-2
Cc1ccc(-c2[nH]c(-c3ccc(Cl)cc3)nc2SCC(=O)NCC2CCCO2)cc1 (stereo not given),70*,/,7,6,1
C#CCOC(=O)c1ccc(-n2cncn2)nc1,-5,-2,/,-24,1
O=C(CSc1n[nH]c(=O)n1C1CC1)Nc1cc(Cl)ccc1Oc1ccccc1,14,-21,8,-3,1
CC(NC(=O)C1CCCN(C(=O)N(C)C)C1)c1ccccc1 (stereo not given),-3,6,/,13,1
O=c1c(-c2ccco2)[n+]([O-])c2ccccc2n1OCc1ccccc1[N+](=O)[O-],-1,-6,-17,-2,-1
COC(=O)Cn1c(=NC(=O)c2ccc(S(=O)(=O)N3CCc4ccccc4C3)cc2)sc2cc(OC)ccc21,87*,7,13,-17,2
CC(C)[C@@H](C(=O)OCC(=O)Nc1ccc2c(c1)OCO2)N1C(=O)c2ccccc2C1=O,82*,-20,/,0,1
CCOC(=O)c1cc(CC)sc1/N=C/C1C(=O)CCCC1=O,-13,1,-13,-2,1
CCCc1nc2ccccc2c(C(=O)OCC(=O)N2CCc3ccccc32)c1CC,99*,-91,9,0,-4
CCCOc1ccccc1C1CC(=O)Nc2cc3c(cc21)OCCO3 (stereo not given),98*,-16,-8,-15,4
CCOC(=O)c1[nH]c2cc(OC)c(OC)cc2c1NC(=O)CN(C)C1CCCCC1,61*,-14,16,-9,1
CCC(C)(C)n1nnnc1C(c1cccnc1)N1CCC(Cc2ccccc2)CC1 (stereo not given),90*,-11,-13,-11,2
COc1ccc(CN(C(=O)Cc2cccs2)C(C(=O)NC2CCCC2)c2ccncc2)cc1 (stereo not given),57*,-7,/,-5,0
CC(C)N1CCc2c(sc(NC(=O)c3nc4ccccc4s3)c2C(N)=O)C1,24,-20,-2,10,1
Cc1cc(C)n(-c2ccc(C(=O)OCC(=O)Nc3cc(Cl)ccc3[N+](=O)[O-])cc2)n1,59*,14,3,-11,0
SMILES,L major viab,Mdm2 ligase inh,S1P3 antag,S1P4 antagonist,S1P4 ag
COc1ccc(C2CC(c3ccccc3)=NN2C(=O)COC(=O)c2cnc(Cl)c(Cl)c2)cc1 (stereo not given),97*,-1,-6,-5,2
O=C(N/N=C/c1ccc(-c2ccc(Cl)c(C(=O)O)c2)o1)c1cc2c(ccc3ccccc32)o1,/,-6,-11,5,0
CN(CCn1ccnc1)Cc1cn(-c2ccccc2)nc1-c1ccc2c(c1)OCO2,94*,-3,9,-7,-2
O=C(NCC1CCCO1)C(c1cccs1)N(Cc1cccs1)C(=O)c1ccc(-c2ccccc2)[nH]1 (stereo not given),99*,-8,0,4,-1
OC(CN1C2=NCCCN2c2ccccc21)c1ccc(Cl)cc1 (stereo not given),27,-38,82*,6,1
O=C(Nc1cccnc1)NC1CCCCC1,-1,-16,-5,1,0
C=C(C)c1cccc(C(C)(C)NC(=O)Nc2cc(C)ccc2OC)c1,52*,-2,/,7,0
COc1ccc(NC(=S)N(CCCN2CCOCC2)C(C)c2cc3ccccc3o2)cc1 (stereo not given),72*,-10,5,-2,0
N#Cc1nc(Cc2cccc3ccccc23)oc1NCCN1CCCCC1,65*,-6,-29,3,0
CC(C)(CC(=O)O)CC(=O)Nc1ccc(Oc2ccc(C(C)(C)C)cc2)nc1,/,-15,4,6,1
O=C1C(Nc2ccccc2)=C/C(=N/S(=O)(=O)c2cccs2)c2ccccc21,101*,-4,-16,-27,1
COc1ccc(/C=C/C(=O)c2ccccc2)cc1COc1ccc(F)cc1,60*,-8,/,12,-1
CCOC(=O)Cn1nnnc1CN(Cc1ccc(OC)cc1)Cc1cc2cc(CC)ccc2[nH]c1=O,17,-14,7,-9,-5
CS(=O)(=O)N(CCc1ccccc1)CC(=O)N1CCN(Cc2ccc3c(c2)OCO3)CC1,-3,-7,-9,-12,-3
COc1c2c(nc3occc13)C(CCC(C)(C)O)(OC)C(O)CC2 (stereo not given),-8,-6,5,5,0
CN(Cc1ccccc1)S(=O)(=O)c1ccc(Cl)c(C(=O)NCc2ccc3c(c2)OCO3)c1,-4,-1,4,0,2
Cn1c(SCC(=O)c2c(N)n(C)c(=O)n(C)c2=O)nnc1-c1ccccc1,66*,-3,-19,-23,1
CC(C)CC(COCc1ccc(Cl)cc1)N1CCN(C(=O)c2ccc(Cl)cc2Cl)CCC1=O (stereo not given),48,/,-5,19,-1
C/C(=N\Nc1nc2ccccc2[nH]1)c1ccc(N2CCOCC2)cc1,100*,-30,-14,-29,0
CC(=NCCc1c(C)[nH]c2ccc(OC(F)(F)F)cc12)C1=C(O)CC(c2ccccc2)CC1=O (stereo not given),2,-3,1,14,-1
Cc1ccccc1NC(=S)N(CCc1c(C)[nH]c2ccc(F)cc12)Cc1ccncc1,98*,-6,26,-5,0
COc1ccc(C(c2nnnn2Cc2cccs2)N2CCN(c3ccc(F)cc3)CC2)cc1OC (stereo not given),27,-32,43,3,1
COc1ccc(C(=O)/C=C/C(=O)N(Cc2ccccc2OC)C(C(=O)NC2CCCCC2)c2ccncc2)c(O)c1 (stereo not given),99*,6,-2,7,0
CS(=O)(=O)N(Cc1ccccc1)c1ccc(C(=O)NCCSc2ccccn2)cc1,60*,-11,11,-10,0
O=C(Cn1nc(-c2cccc([N+](=O)[O-])c2)c2ccccc2c1=O)Nc1cccnc1,14,-15,/,6,1
CC(C)COP(=O)(OCC(C)C)C(Nc1ccccc1)c1ccc(F)cc1 (stereo not given),93*,0,3,-4,-1
CCN(CCNC(=O)CN(C)S(=O)(=O)c1cccc2nsnc12)c1ccccc1,95*,-17,/,-2,3
COc1ccc(NC(=O)C(Cl)=C(Cl)Cl)cn1,5,5,-7,-3,0
O=C(Nc1ccccc1Cl)c1ccccc1Oc1ccc(C(F)(F)F)cc1[N+](=O)[O-],79*,-19,/,20,1
BrC(=C\c1ccccc1)/C=N/N1CCN(Cc2ccccc2)CC1,53*,-2,/,-4,0

# Screens: PubChem BioAssay, several laboratories
